Laboratory results reported in ChEMBL document CHEMBL2417469, “Synthesis of novel analogs of 2-pyrazoline obtained from [(7-chloroquinolin-4-yl)amino]chalcones and hydrazine as potential antitumor and antimalarial agents” (Eur J Med Chem, 2013).

What was measured:
Assay type in all cases: functional
SK-MEL-2 = experiment: Cytotoxicity against human SK-MEL-2 cells after 48 hrs by SRB assay; settings: SK-MEL-2, 48 h
Outline: (§1)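 NCI 60-cell-line screen. Cells preincubated 24 h at 37 °C, 5% CO2; time-zero plates TCA-fixed. Compounds dissolved in DMSO and tested at five concentrations (100, 10, 1.0, 0.1, 0.01 µM) for 48 h continuous exposure. Adherent cells fixed with cold TCA (10% final), then SRB stained; absorbance at 515 nm. GI50, TGI and LC50 calculated from growth relative to time-zero and untreated controls.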

U-251 = experiment: Cytotoxicity against human U251 cells after 48 hrs by SRB assay; settings: U-251, 48 h
Outline: (§2)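 NCI 60-cell screen. Cells grew 24 h (37 °C, 5% CO2) before compound was added. Compounds were in DMSO and diluted in medium with gentamicin, then tested at five levels (100, 10, 1.0, 0.1, 0.01 µM) with 48 h continuous exposure. Adherent cells were fixed with TCA (10% final) and stained with 0.4% SRB, absorbance read at 515 nm. A time-zero plate was included. LC50 is the concentration giving 50% loss of protein relative to time zero.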

CAKI-1 = experiment: Cytotoxicity against human Caki1 cells after 48 hrs by SRB assay; settings: CAKI-1, 48 h; outline: as §1
UACC-62 = experiment: Cytotoxicity against human UACC62 cells after 48 hrs by SRB assay; settings: UACC-62, 48 h; outline: as §2
HCT-116 = experiment: Cytotoxicity against human HCT116 cells after 48 hrs by SRB assay; settings: HCT-116, 48 h; outline: as §1
MDA-MB-468 = experiment: Cytotoxicity against human MDA-MB-468 cells after 48 hrs by SRB assay; settings: MDA-MB-468, 48 h; outline: as §1
SK-OV-3 = experiment: Cytotoxicity against human SKOV3 cells after 48 hrs by SRB assay; settings: SK-OV-3, 48 h; outline: as §1
Malme-3M = experiment: Cytotoxicity against human MALME-3M cells after 48 hrs by SRB assay; outline: as §1
IGROV-1 = experiment: Cytotoxicity against human IGROV1 cells after 48 hrs by SRB assay; settings: IGROV-1, 48 h; outline: as §1
SK-MEL-5 = experiment: Cytotoxicity against human SK-MEL-5 cells after 48 hrs by SRB assay; settings: SK-MEL-5, 48 h; outline: as §1
M14 = experiment: Cytotoxicity against human M14 cells after 48 hrs by SRB assay; settings: M14, 48 h; outline: as §1
Plasmodium falciparum = experiment: Antimalarial activity against Plasmodium falciparum NF54 infected in human serum at 20 ug/ml after 48 hrs by fluorometric method
Outline: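 Asynchronous P. falciparum NF54 at 1.5–2% parasitemia, 5% hematocrit in RPMI with 10% human serum, exposed 48 h at 37 °C under 90% N2/5% CO2/5% O2 at the stated concentration; parasite DNA stained with ethidium bromide after proteinase K lysis; viability % = (Flu treated − medium)/(Flu untreated − medium) ×100; triplicate.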

COLO 205 = experiment: Cytotoxicity against human COLO205 cells after 48 hrs by SRB assay; settings: COLO 205, 48 h; outline: as §1
SN12C = experiment: Cytotoxicity against human SN12C cells after 48 hrs by SRB assay; outline: as §1
T47D = experiment: Cytotoxicity against human T47D cells after 48 hrs by SRB assay; outline: as §2
RPMI-8226 = experiment: Cytotoxicity against human RPMI8226 cells after 48 hrs by SRB assay; settings: RPMI-8226, 48 h; outline: as §1
A549 = experiment: Cytotoxicity against human A549/ATCC cells after 48 hrs by SRB assay; settings: A549, 48 h; outline: as §1
NCI-H522 = experiment: Cytotoxicity against human NCI-H522 cells after 48 hrs by SRB assay; settings: NCI-H522, 48 h; outline: as §1
NCI/ADR-RES = experiment: Cytotoxicity against human NCI/ADR-RES cells after 48 hrs by SRB assay; outline: as §1
SF-539 = experiment: Cytotoxicity against human SF539 cells after 48 hrs by SRB assay; settings: SF-539, 48 h; outline: as §1
HCC 2998 = experiment: Cytotoxicity against human HCC2998 cells after 48 hrs by SRB assay; settings: HCC 2998, 48 h; outline: as §1
BT-549 = experiment: Cytotoxicity against human BT549 cells after 48 hrs by SRB assay; settings: BT-549, 48 h; outline: as §1
SF-268 = experiment: Cytotoxicity against human SF268 cells after 48 hrs by SRB assay; settings: SF-268, 48 h; outline: as §1
SF-295 = experiment: Cytotoxicity against human SF295 cells after 48 hrs by SRB assay; settings: SF-295, 48 h; outline: as §1
NCI-H226 = experiment: Cytotoxicity against human NCI-H226 cells after 48 hrs by SRB assay; settings: NCI-H226, 48 h; outline: as §1
HT-29 = experiment: Cytotoxicity against human HT-29 cells after 48 hrs by SRB assay; settings: HT-29, 48 h; outline: as §1
NCI-H460 = experiment: Cytotoxicity against human NCI-H460 cells after 48 hrs by SRB assay; settings: NCI-H460, 48 h; outline: as §1
MDA-MB-435 = experiment: Cytotoxicity against human MDA-MB-435 cells after 48 hrs by SRB assay; settings: MDA-MB-435, 48 h; outline: as §1
SR = experiment: Cytotoxicity against human SR cells after 48 hrs by SRB assay; outline: as §2
LOX IMVI = experiment: Cytotoxicity against human LOXIMVI cells after 48 hrs by SRB assay; outline: as §1
HCT-15 = experiment: Cytotoxicity against human HCT15 cells after 48 hrs by SRB assay; settings: HCT-15, 48 h; outline: as §1
RXF 393 = experiment: Cytotoxicity against human RXF393 cells after 48 hrs by SRB assay; settings: RXF 393, 48 h; outline: as §1
KM12 = experiment: Cytotoxicity against human KM12 cells after 48 hrs by SRB assay; settings: KM12, 48 h; outline: as §1
OVCAR-8 = experiment: Cytotoxicity against human OVCAR8 cells after 48 hrs by SRB assay; settings: OVCAR-8, 48 h; outline: as §1
[1] = read-out: LC50 (the source's name)

COc1ccc(C2CC(c3cccc(Nc4ccnc5cc(Cl)ccc45)c3)=NN2C=O)cc1 (configuration not stated)
GI50 (SK-MEL-2): 490 nM
LC50 (SK-MEL-2): > 100 µM
GI50 (U-251): 450 nM
CC50 (U-251; [1]): 41.8 µM
GI50 (CAKI-1): 330 nM
LC50 (CAKI-1): 100 µM
GI50 (UACC-62): 670 nM
CC50 (UACC-62; [1]): > 100 µM
GI50 (HCT-116): 380 nM
LC50 (HCT-116): 38.1 µM
GI50 (MDA-MB-468): 210 nM
LC50 (MDA-MB-468): > 100 µM
GI50 (SK-OV-3): 700 nM
LC50 (concentration killing 50% of cells) (SK-OV-3): > 100 µM
GI50 (Malme-3M): 740 nM
LC50 (Malme-3M): > 100 µM
GI50 (IGROV-1): 1440 nM
LC50 (concentration killing 50% of cells relative to time zero) (IGROV-1): > 100 µM
GI50 (SK-MEL-5): 410 nM
LC50 (concentration killing 50% of cells present at time zero) (SK-MEL-5): > 100 µM
GI50 (M14): 400 nM
CC50 (M14; [1]): > 100 µM
inhibition at 20 µg/mL (Plasmodium falciparum): 4.1%
GI50 (COLO 205): 450 nM
LC50 (COLO 205): 13.9 µM
GI50 (SN12C): 780 nM
LC50 (50% net cell kill relative to time zero) (SN12C): > 100 µM
GI50 (T47D): 530 nM
LC50 (concentration giving 50% cell kill relative to time zero) (T47D): > 100 µM
GI50 (RPMI-8226): 16.7 µM
LC50 (concentration killing 50% of cells) (RPMI-8226): > 100 µM
GI50 (A549): 570 nM
CC50 (A549; [1]): > 100 µM
GI50 (NCI-H522): 300 nM
CC50 (NCI-H522; [1]): > 100 µM
GI50 (NCI/ADR-RES): 350 nM
CC50 (NCI/ADR-RES; [1]): > 100 µM
GI50 (SF-539): 610 nM
CC50 (SF-539; [1]): 66.2 µM
GI50 (HCC 2998): 1320 nM
LC50 (HCC 2998): > 100 µM
GI50 (BT-549): 450 nM
LC50 (50% net cell kill vs time zero) (BT-549): 55.6 µM
GI50 (SF-268): 2560 nM
LC50 (SF-268): > 100 µM
GI50 (SF-295): 320 nM
LC50 (SF-295): > 100 µM
GI50 (NCI-H226): 41.6 µM
LC50 (50% lethal concentration) (NCI-H226): > 100 µM
GI50 (HT-29): 340 nM
LC50 (HT-29): > 100 µM
GI50 (NCI-H460): 400 nM
LC50 (NCI-H460): > 100 µM
GI50 (MDA-MB-435): 140 nM
LC50 (MDA-MB-435): > 100 µM
GI50 (SR): 240 nM
LC50 (SR): > 100 µM
GI50 (LOX IMVI): 580 nM
LC50 (LOX IMVI): 6.7 µM
GI50 (HCT-15): 440 nM
LC50 (concentration killing 50% of cells relative to time zero) (HCT-15): > 100 µM
GI50 (RXF 393): 850 nM
LC50 (concentration killing 50% of cells) (RXF 393): > 100 µM
GI50 (KM12): 440 nM
LC50 (concentration killing 50% of cells) (KM12): > 100 µM
GI50 (OVCAR-8): 950 nM
LC50 (50% net cell kill) (OVCAR-8): > 100 µM
